In ChEMBL document CHEMBL1122570, “Studies on 1,2,3-triazoles. 10. Synthesis and antiallergic properties of 9-oxo-1H,9H-benzothiopyrano[2,3-d]-1,2,3-triazoles and their S-oxides” (1984):

These compounds were tested on Rattus norvegicus (assay: Compound was evaluated for its antiallergic activity in rat passive cutaneous anaphylaxis (PCA) test by the intravenous administration.).
Assay type: functional
How it was run: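 Male Sprague–Dawley rats (250–300 g) sensitized intradermally on shaved backs with six twofold dilutions (typically 1:4–1:128) of rat anti-ovalbumin serum in 0.9% saline. After 72 h, compound given iv to groups of six just before iv challenge with 1% ovalbumin plus pontamine sky-blue. Killed at 20 min and wheal diameters measured. Inhibition computed against vehicle controls; ED50 from log-dose regression with 95% confidence limits.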

Row | SMILES | ED50 [mg/kg]
1 | O=c1c2ccccc2[s+]([O-])c2[nH]nnc12 (stereo not given) | 1.23
2 | Cc1ccc2c(c1)C(=O)c1[nH]nnc1S2(=O)=O | 5.88
3 | Cc1cc2c(cc1C)S(=O)(=O)c1nn[nH]c1C2=O | 0.6
4 | Cc1ccc2sc3nnnc-3c(O)c2c1C | 3.18
5 | Cc1ccc2c(c1C)C(=O)c1[nH]nnc1S2(=O)=O | > 1
6 | Cc1ccc2sc3nnnc-3c(O)c2c1 | 11.4
7 | COc1ccc2sc3nnnc-3c(O)c2c1 | 1.59
8 | Cc1cc2sc3nnnc-3c(O)c2cc1C | 0.43
9 | Oc1c2nnnc-2sc2ccccc12 | 1.43
10 | O=C1c2ccccc2S(=O)(=O)c2[nH]nnc21 | 6.14
